ChEMBL document CHEMBL4689842, “EUbOPEN Chemogenomics Library wave 1” (2021)

Test system: Fibroblast
Test: Multiplex assay against human fibroblast
Assay type: toxicity, cell-based
Procedure, shortened: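 At seeding, live cells were stained with Hoechst33342, BioTracker Green Microtubule Cytoskeleton Dye, MitoTracker Red and Annexin V Alexa Fluor 680. After compound addition they were imaged on a CQ1 microscope at 37°C and 5% CO2, and CellPathfinder machine-learning gating sorted them into Hoechst high-intensity objects or normal cells, with normal cells further split into healthy, pyknosed or fragmented nuclei and pyknosed cells into mitotic or apoptotic. Tubulin, mitochondrial-mass and membrane-permeability phenotypes are given as per cents of cells with healthy nuclei.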

[1] = 12 h, 1 µM, compound concentration 1 uM, replicate 1
[2] = 12 h, 1 µM, compound concentration 1 uM, replicate 2
[3] = 12 h, 10 µM, compound concentration 10 uM, replicate 1
[4] = 12 h, 10 µM, compound concentration 10 uM, replicate 2
[5] = 24 h, 1 µM, compound concentration 1 uM, replicate 1
[6] = 24 h, 1 µM, compound concentration 1 uM, replicate 2
[7] = 24 h, 10 µM, compound concentration 10 uM, replicate 1
[8] = 24 h, 10 µM, compound concentration 10 uM, replicate 2
[9] = 48 h, 1 µM, compound concentration 1 uM, replicate 1
[10] = 48 h, 1 µM, compound concentration 1 uM, replicate 2
[11] = 48 h, 10 µM, compound concentration 10 uM, replicate 1
[12] = 48 h, 10 µM, compound concentration 10 uM, replicate 2

Cc1[nH]c(/C=C2\C(=O)Nc3ccc(S(=O)(=O)N(C)c4cccc(Cl)c4)cc32)c(C)c1C(=O)N1CCN(C)CC1
Population Apoptotic (%) [1]: 64%
Population Fragmented Nuclei (%) [1]: 25%
Population Healthy Nuclei (%) [1]: 51%
Population Hoechst High Intensity Objects (%) [1]: 8%
Population Membrane Permeable-Phenotype (%) [1]: 40%
Population Mitochondria Different-Phenotype (%) [1]: 6%
Population Mitotic Cells (%) [1]: 35%
Population Normal (%) [1]: 91%
Population Pyknosed Nuclei (%) [1]: 22%
Population Tubulin-Different-Phenotype (%) [1]: 43%
Total Cell Count [1]: 68
Population Apoptotic (%) [2]: 100%
Population Fragmented Nuclei (%) [2]: 16%
Population Healthy Nuclei (%) [2]: 77%
Population Hoechst High Intensity Objects (%) [2]: 12%
Population Membrane Permeable-Phenotype (%) [2]: 12%
Population Mitochondria Different-Phenotype (%) [2]: 42%
Population Mitotic Cells (%) [2]: 0%
Population Normal (%) [2]: 87%
Population Pyknosed Nuclei (%) [2]: 6%
Population Tubulin-Different-Phenotype (%) [2]: 68%
Total Cell Count [2]: 90
Population Apoptotic (%) [3]: 61%
Population Fragmented Nuclei (%) [3]: 20%
Population Healthy Nuclei (%) [3]: 61%
Population Hoechst High Intensity Objects (%) [3]: 5%
Population Membrane Permeable-Phenotype (%) [3]: 59%
Population Mitochondria Different-Phenotype (%) [3]: 13%
Population Mitotic Cells (%) [3]: 38%
Population Normal (%) [3]: 94%
Population Pyknosed Nuclei (%) [3]: 18%
Population Tubulin-Different-Phenotype (%) [3]: 93%
Total Cell Count [3]: 76
Population Apoptotic (%) [4]: 25%
Population Fragmented Nuclei (%) [4]: 10%
Population Healthy Nuclei (%) [4]: 74%
Population Hoechst High Intensity Objects (%) [4]: 12%
Population Membrane Permeable-Phenotype (%) [4]: 40%
Population Mitochondria Different-Phenotype (%) [4]: 97%
Population Mitotic Cells (%) [4]: 75%
Population Normal (%) [4]: 87%
Population Pyknosed Nuclei (%) [4]: 16%
Population Tubulin-Different-Phenotype (%) [4]: 100%
Total Cell Count [4]: 70
Population Apoptotic (%) [5]: 53%
Population Fragmented Nuclei (%) [5]: 22%
Population Healthy Nuclei (%) [5]: 56%
Population Hoechst High Intensity Objects (%) [5]: 3%
Population Membrane Permeable-Phenotype (%) [5]: 28%
Population Mitochondria Different-Phenotype (%) [5]: 14%
Population Mitotic Cells (%) [5]: 46%
Population Normal (%) [5]: 96%
Population Pyknosed Nuclei (%) [5]: 20%
Population Tubulin-Different-Phenotype (%) [5]: 62%
Total Cell Count [5]: 64
Population Apoptotic (%) [6]: 100%
Population Fragmented Nuclei (%) [6]: 18%
Population Healthy Nuclei (%) [6]: 72%
Population Hoechst High Intensity Objects (%) [6]: 8%
Population Membrane Permeable-Phenotype (%) [6]: 10%
Population Mitochondria Different-Phenotype (%) [6]: 40%
Population Mitotic Cells (%) [6]: 0%
Population Normal (%) [6]: 91%
Population Pyknosed Nuclei (%) [6]: 9%
Population Tubulin-Different-Phenotype (%) [6]: 55%
Total Cell Count [6]: 65
Population Apoptotic (%) [7]: 77%
Population Fragmented Nuclei (%) [7]: 41%
Population Healthy Nuclei (%) [7]: 46%
Population Hoechst High Intensity Objects (%) [7]: 7%
Population Membrane Permeable-Phenotype (%) [7]: 38%
Population Mitochondria Different-Phenotype (%) [7]: 50%
Population Mitotic Cells (%) [7]: 22%
Population Normal (%) [7]: 92%
Population Pyknosed Nuclei (%) [7]: 12%
Population Tubulin-Different-Phenotype (%) [7]: 97%
Total Cell Count [7]: 79
Population Apoptotic (%) [8]: 100%
Population Fragmented Nuclei (%) [8]: 17%
Population Healthy Nuclei (%) [8]: 73%
Population Hoechst High Intensity Objects (%) [8]: 8%
Population Membrane Permeable-Phenotype (%) [8]: 84%
Population Mitochondria Different-Phenotype (%) [8]: 100%
Population Mitotic Cells (%) [8]: 0%
Population Normal (%) [8]: 91%
Population Pyknosed Nuclei (%) [8]: 9%
Population Tubulin-Different-Phenotype (%) [8]: 100%
Total Cell Count [8]: 71
Population Apoptotic (%) [9]: 61%
Population Fragmented Nuclei (%) [9]: 30%
Population Healthy Nuclei (%) [9]: 48%
Population Hoechst High Intensity Objects (%) [9]: 11%
Population Membrane Permeable-Phenotype (%) [9]: 17%
Population Mitochondria Different-Phenotype (%) [9]: 13%
Population Mitotic Cells (%) [9]: 38%
Population Normal (%) [9]: 88%
Population Pyknosed Nuclei (%) [9]: 21%
Population Tubulin-Different-Phenotype (%) [9]: 65%
Total Cell Count [9]: 68
Population Apoptotic (%) [10]: 50%
Population Fragmented Nuclei (%) [10]: 16%
Population Healthy Nuclei (%) [10]: 80%
Population Hoechst High Intensity Objects (%) [10]: 17%
Population Membrane Permeable-Phenotype (%) [10]: 27%
Population Mitochondria Different-Phenotype (%) [10]: 15%
Population Mitotic Cells (%) [10]: 50%
Population Normal (%) [10]: 82%
Population Pyknosed Nuclei (%) [10]: 2%
Population Tubulin-Different-Phenotype (%) [10]: 81%
Total Cell Count [10]: 88
Population Apoptotic (%) [11]: 66%
Population Fragmented Nuclei (%) [11]: 40%
Population Healthy Nuclei (%) [11]: 37%
Population Hoechst High Intensity Objects (%) [11]: 11%
Population Membrane Permeable-Phenotype (%) [11]: 16%
Population Mitochondria Different-Phenotype (%) [11]: 76%
Population Mitotic Cells (%) [11]: 33%
Population Normal (%) [11]: 88%
Population Pyknosed Nuclei (%) [11]: 22%
Population Tubulin-Different-Phenotype (%) [11]: 100%
Total Cell Count [11]: 76
Population Apoptotic (%) [12]: 50%
Population Fragmented Nuclei (%) [12]: 21%
Population Healthy Nuclei (%) [12]: 72%
Population Hoechst High Intensity Objects (%) [12]: 8%
Population Membrane Permeable-Phenotype (%) [12]: 25%
Population Mitochondria Different-Phenotype (%) [12]: 52%
Population Mitotic Cells (%) [12]: 50%
Population Normal (%) [12]: 91%
Population Pyknosed Nuclei (%) [12]: 6%
Population Tubulin-Different-Phenotype (%) [12]: 95%
Total Cell Count [12]: 72
